# Published values pooled from the literature.
# Each line is one published result; the experiments were not run side by side.
# SLC6A2: Sodium-dependent noradrenaline transporter (SLC6A2, Homo sapiens, UniProt P23975)
# Oprk1: Kappa-type opioid receptor (Oprk1, Mus musculus, UniProt P33534)
# MPO: Myeloperoxidase (MPO, Homo sapiens, UniProt P05164)
SMILES,target,test,test system,conditions,inhibition [%]
CCOC(=O)[C@@]12C[C@@H]1[C@@H](n1ccc3c(NCCCCc4ccccc4)nc(C#Cc4ccccc4)nc31)[C@H](O)[C@@H]2O,SLC6A2,"ligand displacement, radioligand",,10 µM,81
O=c1c(O[C@@H]2O[C@H](CO)[C@H](O)[C@H](O)[C@H]2O)c(-c2ccc(O)c(O)c2)oc2cc(O)cc(O)c12,"srtA (Staphylococcus aureus, UniProt Q2FV99)","enzyme activity, inhibitor, FRET",,120 µM,79.1
CC(C)[C@@H](CN1CCc2ccccc2C1)NC(=O)c1cccc(-c2ccccc2)c1,Oprk1,"ligand displacement, radioligand",,10 µM,66
OC[C@@]12C[C@@H]1[C@@H](n1cnc3c(N[C@@H](C4CCC4)C4CC4)nc(C#Cc4ccc(Cl)s4)nc31)[C@H](O)[C@@H]2O,SLC6A2,"ligand displacement, radioligand",,10 µM,90
COc1ccc(Cl)cc1-c1cc(=O)[nH]c(=S)n1CC(N)=O,MPO,"enzyme activity, inhibitor, fluorescence",,30 µM,98.3
CC(C)[C@@H](CN1CCc2ccccc2C1)NC(=O)c1cccc(-c2cccc(C#N)c2)c1,Oprk1,"ligand displacement, radioligand",,10 µM,80.6
Cc1cc(O)c(-c2ccc([C@@H](C)CN(C)C)cc2)c2c1[nH]c(=O)c1sccc12,"Serine/threonine-protein kinase WNK4 (WNK4, Homo sapiens, UniProt Q96J92)","enzyme activity, inhibitor",,0.1 µM,1.12
CCOC(=O)[C@@]12C[C@@H]1[C@@H](n1cnc3c(NCCCCCCc4ccccc4)nc(I)nc31)[C@H](O)[C@@H]2O,SLC6A2,"ligand displacement, radioligand",,10 µM,52
CC(C)[C@@H](CN1CCc2ccccc2C1)NC(=O)c1ccc(F)cc1,Oprk1,"ligand displacement, radioligand",,10 µM,75.7
N#CC[C@@]12C[C@@H]1[C@@H](n1cnc3c(NC4CC4)nc(C#Cc4ccc(Cl)s4)nc31)[C@H](O)[C@@H]2O,SLC6A2,"ligand displacement, radioligand",,10 µM,28
NC/C(=C\F)COc1cccc(Cn2c(=S)[nH]c(=O)c3[nH]cnc32)c1,MPO,"enzyme activity, inhibitor, fluorescence",,3.333 µM,99.2
CCOC(=O)[C@@]12C[C@@H]1[C@@H](n1cnc3c(NCCCCCc4ccccc4)nc(C#Cc4ccc(Cl)s4)nc31)[C@H](O)[C@@H]2O,SLC6A2,"transporter uptake, inhibitor, radiometric",HEK293,10 µM,0
CC(C)[C@H](CN1CCc2ccccc2C1)NC(=O)C=Cc1ccccc1,Oprk1,"ligand displacement, radioligand",,10 µM,55.7
Cc1cc(F)cc2c(CCC(=O)N[C@@H]3C(=O)NC[C@H]3O)c(-c3ccc(F)cc3)[nH]c12,SLC6A2,cell-free assay,,10 µM,21
C#Cc1cc(-c2cc(Nc3nc(N[C@@H](C)c4ccc(F)cn4)ncc3Cl)n[nH]2)ccc1C=O,"Interferon-induced, double-stranded RNA-activated protein kinase (EIF2AK2, Homo sapiens, UniProt P19525)","enzyme activity, inhibitor",,0.2 µM,7.44
CC(C)[C@@H](CN1CCc2ccccc2C1)NC(=O)c1c(Cl)cncc1Cl,Oprk1,"ligand displacement, radioligand",,10 µM,70.9
CCOC(=O)[C@@]12C[C@@H]1[C@@H](n1cnc3c(Nc4ccccc4)nc(C#Cc4ccc(Cl)s4)nc31)[C@H](O)[C@@H]2O,SLC6A2,"ligand displacement, radioligand",,10 µM,78
CC(C)[C@@H](CN1CCc2ccccc2C1)NC(=O)c1ccc([N+](=O)[O-])s1,Oprk1,"ligand displacement, radioligand",,10 µM,68.8
CC(C)OCCn1c(=S)[nH]c(=O)c2[nH]ccc21,MPO,"enzyme activity, inhibitor, fluorescence",,0.3704 µM,96.2
CCOC(=O)[C@@]12C[C@@H]1[C@@H](n1cnc3c(NCCCCCc4ccccc4)nc(C#Cc4ccccc4)nc31)[C@H](O)[C@@H]2O,SLC6A2,"transporter uptake, inhibitor, radiometric",HEK293,10 µM,1
CC(C)[C@@H](CN1CCc2ccccc2C1)NC(=O)c1cccc(-c2ccc(F)cc2)c1,Oprk1,"ligand displacement, radioligand",,10 µM,63.9
